Experimental data reported in ChEMBL document CHEMBL3232854, “Agonists for the adenosine A1 receptor with tunable residence time. A Case for nonribose 4-amino-6-aryl-5-cyano-2-thiopyrimidines” (J Med Chem, 2014).

How the values were obtained:
[1] = target: Adenosine receptor A2a (Homo sapiens) (UniProt P29274); test: Displacement of [3H]ZM241385 from human adenosine A2A receptor expressed in HEK293 cell membranes at 1 uM after 2 hrs by beta scintillation counting analysis relative to control
In short: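 HEK 293 membranes stably expressing human A2A receptor (25 μg protein) incubated with [3H]ZM241385 in 50 mM Tris-HCl pH 7.4, 2 h at 25 °C; compounds at 1 μM; nonspecific binding with 100 μM CPA; GF/B filtration, ice-cold washes, scintillation counting; ≥2 experiments in duplicate.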

[2] = target: T1, Adenosine receptor A3 (Homo sapiens) (UniProt P0DMS8); test: Displacement of [3H]PSB11 from human adenosine A3 receptor expressed in CHO cell membranes at 1 uM after 2 hrs by beta scintillation counting analysis relative to control
T1 sequence (whole entry): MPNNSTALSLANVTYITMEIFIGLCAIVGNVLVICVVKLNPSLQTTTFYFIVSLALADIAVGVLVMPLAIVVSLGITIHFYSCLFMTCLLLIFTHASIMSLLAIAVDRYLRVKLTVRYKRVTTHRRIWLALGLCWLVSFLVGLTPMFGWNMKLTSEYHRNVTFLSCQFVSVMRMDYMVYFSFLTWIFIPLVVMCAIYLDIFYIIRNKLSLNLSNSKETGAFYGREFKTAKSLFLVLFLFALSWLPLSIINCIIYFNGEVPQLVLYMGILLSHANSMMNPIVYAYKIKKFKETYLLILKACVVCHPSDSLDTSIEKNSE
In short: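 CHO membranes stably expressing human A3 receptor (45 μg protein) incubated with [3H]PSB11 and 1 μM compound in 50 mM Tris-HCl pH 8.0, 10 mM MgCl2, 1 mM EDTA, 0.01% CHAPS, 2 h at 25 °C; nonspecific binding with 100 μM NECA; filtration, washes without CHAPS, scintillation counting; ≥2 experiments in duplicate.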

[3] = target: T2, Adenosine receptor A1 (Homo sapiens) (UniProt P30542); test: Agonist activity human adenosine A1 receptor expressed in CHO cell membranes assessed as stimulation of [35S]GTPgammaS binding preincubated for 30 mins followed by radioligand addition measured after 90 mins by beta scintillation counting analysis relative to N6-cyclopentyladenosine; format: functional
T2 sequence (whole entry): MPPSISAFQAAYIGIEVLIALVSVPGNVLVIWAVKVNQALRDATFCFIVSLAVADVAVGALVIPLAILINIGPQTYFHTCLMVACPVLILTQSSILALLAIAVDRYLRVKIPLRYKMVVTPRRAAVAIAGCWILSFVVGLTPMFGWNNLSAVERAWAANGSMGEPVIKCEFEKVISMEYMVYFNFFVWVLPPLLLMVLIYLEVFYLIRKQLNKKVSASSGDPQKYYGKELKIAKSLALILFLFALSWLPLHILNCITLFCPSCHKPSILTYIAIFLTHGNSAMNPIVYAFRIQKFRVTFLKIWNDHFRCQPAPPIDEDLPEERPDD

Adenosine receptor A1 [4] = target: T3, Adenosine receptor A1 (Homo sapiens, UniProt P30542); test: Agonist activity human adenosine A1 receptor expressed in CHO cell membranes assessed as stimulation of [35S]GTPgammaS binding preincubated for 30 mins followed by radioligand addition measured after 90 mins by beta scintillation counting analysis; format: functional
T3 sequence (P30542 whole entry): T2 sequence (whole entry)

[5] = target: T2, Adenosine receptor A1 (Homo sapiens); test: Ratio for displacement of [3H]DPCPX from human adenosine A1 receptor expressed in CHO cell membranes at 10 times Ki after 15 mins by dual-point competition association assay to ratio for displacement of [3H]DPCPX from human adenosine A1 receptor expressed in CHO cell membranes 10 times Ki after 120 mins by dual-point competition association assay
Adenosine receptor A1 [6] = target: T3, Adenosine receptor A1; test: Displacement of [3H]DPCPX from human adenosine A1 receptor expressed in CHO cell membranes after 1 hr by beta scintillation counting analysis
In short: (§1)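 Membranes from CHO cells stably expressing human A1 receptor (5 μg protein) incubated with [3H]DPCPX in 25 mM Tris-HCl pH 7.4, 5 mM MgCl2, 0.1% CHAPS, 1 h at 25 °C; nonspecific binding with 100 μM CPA; GF/B filtration, three ice-cold washes, scintillation counting. Single 1 μM points from ≥2 experiments in duplicate; Ki by nonlinear regression (radioligand KD 1.6 nM), ≥3 experiments in duplicate.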

[7] = target: T4, Adenosine receptor A2b (Homo sapiens) (UniProt P29275); test: Displacement of [3H]PSB603 from human adenosine A2B receptor expressed in CHO cell membranes at 1 uM after 2 hrs by beta scintillation counting analysis relative to control
T4 sequence (whole entry): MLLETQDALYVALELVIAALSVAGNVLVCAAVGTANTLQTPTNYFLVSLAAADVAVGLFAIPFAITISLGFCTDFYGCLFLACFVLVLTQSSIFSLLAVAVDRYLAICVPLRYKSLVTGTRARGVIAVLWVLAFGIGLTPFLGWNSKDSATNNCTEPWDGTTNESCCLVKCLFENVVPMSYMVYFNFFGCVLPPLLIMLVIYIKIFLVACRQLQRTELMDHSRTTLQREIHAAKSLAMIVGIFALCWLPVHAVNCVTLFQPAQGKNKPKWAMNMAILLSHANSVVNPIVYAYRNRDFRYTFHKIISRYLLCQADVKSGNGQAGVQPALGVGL

[8] = target: T2, Adenosine receptor A1 (Homo sapiens); test: Displacement of [3H]DPCPX from human adenosine A1 receptor expressed in CHO cell membranes assessed as residence time on receptor at 10 times Ki after 90 mins by competition association assay
Adenosine receptor A1 [9] = target: T3, Adenosine receptor A1; test: Agonist activity at adenosine A1 receptor (unknown origin) expressed in CHO cells assessed as […] in intracellular cAMP level by RIA; format: functional, cell-based
Adenosine receptor A1 [10] = target: T3, Adenosine receptor A1; test: Agonist activity at human adenosine A1 receptor expressed in HEK293 cells assessed as […] in intracellular cAMP level after 30 mins by EIA; format: functional, cell-based
[11] = target: T2, Adenosine receptor A1 (Homo sapiens); test: Displacement of [3H]DPCPX from human adenosine A1 receptor expressed in CHO cell membranes at 1 uM after 1 hr by beta scintillation counting analysis relative to control; in short: as §1
Adenosine receptor A2b = target: T5, Adenosine receptor A2b (Homo sapiens, UniProt P29275); test: Displacement of [3H]PSB603 from human adenosine A2B receptor expressed in CHO cell membranes after 2 hrs by beta scintillation counting analysis
T5 sequence (P29275 whole entry): T4 sequence (whole entry)

[12] = target: T2, Adenosine receptor A1 (Homo sapiens); test: Agonist activity human adenosine A1 receptor expressed in CHO cell membranes assessed as stimulation of [35S]GTPgammaS binding at 100 times Ki preincubated for 30 mins followed by radioligand addition measured after 90 mins by beta scintillation counting analysis relative to N6-cyclopentyladenosine; format: functional

Sequence of Adenosine receptor A2a (Homo sapiens) (P29274 whole entry): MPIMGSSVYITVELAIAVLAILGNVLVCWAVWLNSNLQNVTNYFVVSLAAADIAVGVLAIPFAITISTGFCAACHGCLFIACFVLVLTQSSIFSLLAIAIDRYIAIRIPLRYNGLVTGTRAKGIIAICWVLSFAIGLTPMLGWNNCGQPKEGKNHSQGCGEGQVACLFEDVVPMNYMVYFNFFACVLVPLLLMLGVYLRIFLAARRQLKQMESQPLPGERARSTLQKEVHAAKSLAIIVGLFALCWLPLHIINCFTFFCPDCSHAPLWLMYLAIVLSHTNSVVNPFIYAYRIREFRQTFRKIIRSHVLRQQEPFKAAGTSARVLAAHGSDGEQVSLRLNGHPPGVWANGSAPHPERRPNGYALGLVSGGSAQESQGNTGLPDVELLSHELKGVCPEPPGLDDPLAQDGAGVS

| Compound | Ratio [5] | Ki (Adenosine receptor A1 [6]) [nM] | TIME [8] [h] | further results |
| --- | --- | --- | --- | --- |
| CC(=O)Nc1ccc(-c2nc(SCc3csc(-c4ccc(Cl)cc4)n3)nc(N)c2C#N)cc1 | 0.97 | 14 |  | inhibition [1]: 44%; inhibition [2]: 5.5%; Emax [3]: 112%; EC50 (Adenosine receptor A1 [4]): 3.9 nM; inhibition [7]: 2.5% |
| N#Cc1c(N)nc(SCc2csc(-c3ccc(Cl)cc3)n2)c(C#N)c1-c1ccc(OCCO)cc1 [CAPADENOSON] | 1.42 |  |  | EC50 (Adenosine receptor A1 [9]): 0.1 nM |
| CN(C)c1ccc(-c2nc(SCc3csc(-c4ccc(Cl)cc4)n3)nc(N)c2C#N)cc1 |  | 233 |  |  |
| N#Cc1c(N)nc(SCc2coc(-c3ccc(Cl)cc3)n2)nc1-c1ccc2c(c1)OCO2 | 1.17 | 15 |  |  |
| CCN(CC)CCN1CCN(C(=O)CCc2cccc(CSc3nc(N)c(C#N)c(-c4ccc(NC(C)=O)cc4)n3)n2)CC1 |  |  |  | EC50 (Adenosine receptor A1 [10]): 1 nM |
| Cc1ccc(-c2nc(SCc3csc(-c4ccc(Cl)cc4)n3)nc(N)c2C#N)cc1 |  |  |  | inhibition [11]: 44% |
| N#Cc1c(N)nc(SCc2csc(-c3ccc(C(F)(F)F)cc3)n2)nc1-c1ccc2c(c1)OCO2 | 1.2 | 18 |  |  |
| N#Cc1c(N)nc(SCc2csc(-c3ccc(Cl)cc3)n2)nc1-c1ccc2c(c1)OCO2 | 1.64 | 14 | 0.857 | inhibition [1]: 4.5%; inhibition [2]: 4.5%; Emax [3]: 71%; EC50 (Adenosine receptor A1 [4]): 4.9 nM; inhibition [7]: 0% |
| N#Cc1c(N)nc(SCc2csc(-c3ccccc3F)n2)nc1-c1ccc2c(c1)OCO2 | 1.46 | 12 | 0.375 |  |
| N#Cc1c(N)nc(SCc2csc(-c3ccc(Cl)c(Cl)c3)n2)nc1-c1ccc2c(c1)OCO2 |  |  |  | inhibition [11]: 23% |
| N#Cc1c(N)nc(SCc2csc(-c3ccc(Cl)cc3)n2)nc1-c1ccc(O)cc1 | 0.99 | 15 |  |  |
| COc1ccc(-c2nc(SCc3csc(-c4ccc(Cl)cc4)n3)nc(N)c2C#N)cc1 |  |  |  | inhibition [11]: 73% |
| N#Cc1c(N)nc(SCc2c[nH]cn2)nc1-c1ccc2c(c1)OCO2 | 1.15 | 83 |  |  |
| N#Cc1c(N)nc(SCc2csc(-c3cccc(Cl)c3)n2)nc1-c1ccc2c(c1)OCO2 | 1.24 | 42 | 0.5 |  |
| N#Cc1c(N)nc(SCc2csc(-c3ccc(Cl)cc3)n2)nc1-c1ccc(OC(F)(F)F)cc1 |  | 185 |  |  |
| N#Cc1c(N)nc(SCc2coc(-c3cccc(F)c3)n2)nc1-c1ccc2c(c1)OCO2 | 1.24 | 15 | 0.0508 |  |
| N#Cc1c(N)nc(SCc2csc(-c3ccc([N+](=O)[O-])cc3)n2)nc1-c1ccc2c(c1)OCO2 | 0.95 | 11 |  |  |
| N#Cc1c(N)nc(SCc2csc(-c3ccccc3Cl)n2)nc1-c1ccc2c(c1)OCO2 | 1.29 | 75 | 0.588 |  |
| N#Cc1c(N)nc(SCc2csc(-c3cccc(F)c3)n2)nc1-c1ccc2c(c1)OCO2 | 1.24 | 14 | 0.55 |  |
| CCOc1ccc(-c2nc(SCc3csc(-c4ccc(Cl)cc4)n3)nc(N)c2C#N)cc1 |  |  |  | inhibition [11]: 49% |
| N#Cc1c(N)nc(SCc2coc(-c3ccc(F)cc3)n2)nc1-c1ccc2c(c1)OCO2 | 1.01 | 20 |  |  |

Second part, led by results:

| Ratio [5] | Ki (Adenosine receptor A1 [6]) [nM] | TIME [8] [h] | Compound | further results |
| --- | --- | --- | --- | --- |
| 1.24 | 8.9 | 0.538 | N#Cc1c(N)nc(SCc2csc(-c3ccc(Cl)cc3)n2)nc1-c1ccccc1 |  |
| 1.4 | 9.9 | 1.06 | N#Cc1c(N)nc(SCc2csc(-c3ccc(I)cc3)n2)nc1-c1ccc2c(c1)OCO2 | inhibition [1]: 2.5%; inhibition [2]: 9%; Emax [3]: 82%; EC50 (Adenosine receptor A1 [4]): 9.5 nM; inhibition [7]: 7.5% |
| 1 | 1.8 |  | COc1ccc(-c2nc(CSc3nc(N)c(C#N)c(-c4ccc5c(c4)OCO5)n3)cs2)cc1 | inhibition [1]: 3.2%; inhibition [2]: 11%; Emax [3]: 104%; EC50 (Adenosine receptor A1 [4]): 1.9 nM; inhibition [7]: 3.5% |
| 1.1 | 2.4 |  | N#Cc1c(N)nc(SCc2csc(-c3ccccc3)n2)nc1-c1ccc2c(c1)OCO2 | inhibition [1]: -2%; inhibition [2]: 24%; Emax [3]: 84%; EC50 (Adenosine receptor A1 [4]): 4.6 nM; inhibition [7]: 20% |
| 0.93 | 9.7 |  | N#Cc1c(N)nc(SCc2cscn2)nc1-c1ccc2c(c1)OCO2 | inhibition [1]: 31%; Ki (Adenosine receptor A2b): 42 nM; inhibition [2]: 35%; Emax [12]: 27% |
| 1.18 | 4.8 |  | N#Cc1c(N)nc(SCc2csc(-c3ccc(Cl)cc3)n2)nc1-c1ccc(OCCO)cc1 | inhibition [1]: 10%; inhibition [2]: 3%; Emax [3]: 99%; EC50 (Adenosine receptor A1 [4]): 12 nM; inhibition [7]: 3.5% |
| 1.22 | 6.7 | 0.575 | N#Cc1c(N)nc(SCc2csc(-c3ccc(F)cc3)n2)nc1-c1ccc2c(c1)OCO2 |  |
| 0.81 | 1.9 | 0.02 | N#Cc1c(N)nc(SCc2csc(N3CCOCC3)n2)nc1-c1ccc2c(c1)OCO2 | inhibition [1]: 21%; inhibition [2]: 18%; Emax [3]: 65%; EC50 (Adenosine receptor A1 [4]): 1.8 nM; inhibition [7]: 12% |
| 1.17 | 6.3 |  | N#Cc1c(N)nc(SCc2csc(C3CCCCC3)n2)nc1-c1ccc2c(c1)OCO2 |  |
| 0.93 | 2.5 |  | N#Cc1c(N)nc(SCc2csc(-c3ccc4c(c3)OCO4)n2)nc1-c1ccc2c(c1)OCO2 |  |
| 1.67 | 5.2 | 0.983 | N#Cc1c(N)nc(SCc2csc(-c3ccc(Br)cc3)n2)nc1-c1ccc2c(c1)OCO2 | inhibition [1]: 2.9%; inhibition [2]: -1.8%; Emax [3]: 60%; EC50 (Adenosine receptor A1 [4]): 4.6 nM; inhibition [7]: 1.7% |
| 1.15 | 3.1 |  | Cc1ccc(-c2nc(CSc3nc(N)c(C#N)c(-c4ccc5c(c4)OCO5)n3)cs2)cc1 |  |
